Data as given in ChEMBL document CHEMBL3526106, “Cytochrome P450 regulation by α-tocopherol in Pxr-null and PXR-humanized mice” (Drug Metab Dispos, 2013).

Experiments:
Parameters in all cases: dose 500 mg/kg
[1] = system: Mus musculus; assay: Drug metabolism in male PXR-humanized mouse assessed as urinary alpha-carboxymethylbutylhydroxychroman glucuronide level at 500 mg/kg for 7 to 14 days dosed through vitamin E-deficient base diet by UPLC-ESI-QTOFMS method based metabolomics analysis; type: ADME, organism-based, Urine; details: in vivo, po
How it was run: (§1)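 Male mice from three weeks of age on vitamin E deficient diet; at eight weeks, 24 h predose urine in metabolic cages, then half switched to the same diet supplemented with 500 mg/kg DL-α-tocopheryl acetate. 24 h urine collected at nine and 10 weeks. Urinary metabolites quantitated by UPLC-MRM on triple-quadrupole MS against authentic standards and calibration curves, normalized to urinary creatinine (µmol/mmol creatinine); mean ± SEM, two-tailed unpaired t-test.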

[2] = system: Mus musculus; assay: Effect on Ugt1a6b gene expression in wild type mouse liver at 500 mg/kg for 7 to 14 days dosed through vitamin E-deficient base diet by qPCR method; type: ADME, organism-based; details: in vivo, po
How it was run: (§2)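 Male mice on vitamin E deficient diet, switched at eight weeks to the same diet with 500 mg/kg DL-α-tocopheryl acetate (controls kept deficient); killed at nine or 10 weeks, livers flash frozen. Hepatic mRNA by SYBR Green qPCR with 25 ng cDNA and 150 nM primers, triplicate reactions; comparative threshold cycle method against β-actin, fold change versus deficient diet; mean ± SEM, two-tailed t-test.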

[3] = system: Mus musculus; assay: Drug metabolism in male PXR-humanized mouse assessed as urinary alpha-carboxyethylhydroxychroman glucuronide level at 500 mg/kg for 7 to 14 days dosed through vitamin E-deficient base diet by UPLC-ESI-QTOFMS method based metabolomics analysis; type: ADME, organism-based, Urine; details: in vivo, po; how it was run: as §1
[4] = system: Mus musculus; assay: Effect on Ugt1a6a gene expression in wild type mouse liver at 500 mg/kg for 7 to 14 days dosed through vitamin E-deficient base diet by qPCR method; type: ADME, organism-based; details: in vivo, po; how it was run: as §2
[5] = system: Mus musculus; assay: Induction of Cyp4f15 gene expression in wild type mouse liver at 500 mg/kg for 7 to 14 days dosed through vitamin E-deficient base diet by qPCR method; type: ADME, organism-based; details: in vivo, po
How it was run: (§3)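 Male mice (wild-type, Pxr-null, hPXR; NCI-bred) on vitamin E-deficient diet from 3 weeks of age; at 8 weeks half switched to same base diet supplemented with 500 mg/kg DL-α-tocopheryl acetate, rest kept deficient. Livers harvested at 9 and 10 weeks. qPCR: 25 ng cDNA, 150 nM each primer, SYBR Green, triplicate; comparative Ct vs β-actin; fold change enriched vs deficient diet; mean ± SEM, two-tailed unpaired t-test.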

[6] = system: Mus musculus; assay: Induction of Cyp4f14 gene expression in male PXR null mouse liver at 500 mg/kg for 7 to 14 days dosed through vitamin E-deficient base diet by qPCR method; type: ADME, organism-based; details: in vivo, po; how it was run: as §3
[7] = system: Mus musculus; assay: Effect on Ugt1a6b gene expression in male PXR null mouse liver at 500 mg/kg for 7 to 14 days dosed through vitamin E-deficient base diet by qPCR method; type: ADME, organism-based; details: in vivo, po; how it was run: as §2
[8] = system: Mus musculus; assay: Drug metabolism in male PXR-humanized mouse assessed as urinary alpha-carboxyethylhydroxychroman glycine level at 500 mg/kg for 7 to 14 days dosed through vitamin E-deficient base diet by UPLC-ESI-QTOFMS method based metabolomics analysis; type: ADME, organism-based, Urine; details: in vivo, po
[9] = system: Mus musculus; assay: Induction of Cyp4f16 gene expression in wild type mouse liver at 500 mg/kg for 7 to 14 days dosed through vitamin E-deficient base diet by qPCR method; type: ADME, organism-based; details: in vivo, po; how it was run: as §3
[10] = system: Cyp2c55; assay: Induction of Cyp2c55 gene expression in male PXR null mouse liver at 500 mg/kg for 7 to 14 days dosed through vitamin E-deficient base diet by qPCR method; type: ADME, organism-based; details: po, read-out: FC; how it was run: as §2
[11] = system: Cyp2c37; assay: Induction of Cyp2c37 gene expression in male PXR-humanized mouse liver at 500 mg/kg for 7 to 14 days dosed through vitamin E-deficient base diet by qPCR method; type: ADME, organism-based; details: po, read-out: FC; how it was run: as §2
[12] = system: Mus musculus; assay: Induction of Cyp3a11 gene expression in male wild type mouse liver at 500 mg/kg for 7 to 14 days dosed through vitamin E-deficient base diet by qPCR method; type: ADME, organism-based; details: in vivo, po; how it was run: as §3
[13] = system: Mus musculus; assay: Drug metabolism in male PXR null mouse assessed as urinary alpha-carboxyethylhydroxychroman glucuronide level at 500 mg/kg for 7 to 14 days dosed through vitamin E-deficient base diet by UPLC-ESI-QTOFMS method based metabolomics analysis; type: ADME, organism-based, Urine; details: in vivo, po
[14] = system: Mus musculus; assay: Drug metabolism in male PXR null mouse assessed as urinary alpha-carboxyethylhydroxychroman glycine level at 500 mg/kg for 7 to 14 days dosed through vitamin E-deficient base diet by UPLC-ESI-QTOFMS method based metabolomics analysis; type: ADME, organism-based, Urine; details: in vivo, po; how it was run: as §1
[15] = system: Mus musculus; assay: Induction of Cyp4f14 gene expression in male PXR-humanized mouse liver at 500 mg/kg for 7 to 14 days dosed through vitamin E-deficient base diet by qPCR method; type: ADME, organism-based; details: in vivo, po; how it was run: as §3
[16] = system: Mus musculus; assay: Effect on Ugt2b5 gene expression in male PXR-humanized mouse liver at 500 mg/kg for 7 to 14 days dosed through vitamin E-deficient base diet by qPCR method; type: ADME, organism-based; details: in vivo, po; how it was run: as §2
[17] = system: Mus musculus; assay: Induction of Cyp2c39 gene expression in wild type mouse liver at 500 mg/kg for 7 to 14 days dosed through vitamin E-deficient base diet by qPCR method; type: ADME, organism-based; details: in vivo, po; how it was run: as §2
[18] = system: Mus musculus; assay: Induction of Cyp4f13 gene expression in male PXR-humanized mouse liver at 500 mg/kg for 7 to 14 days dosed through vitamin E-deficient base diet by qPCR method; type: ADME, organism-based; details: in vivo, po; how it was run: as §3
[19] = system: Mus musculus; assay: Induction of Cyp2c39 gene expression in male PXR-humanized mouse liver at 500 mg/kg for 7 to 14 days dosed through vitamin E-deficient base diet by qPCR method; type: ADME, organism-based; details: in vivo, po; how it was run: as §2
[20] = system: Mus musculus; assay: Effect on Ugt1a9 gene expression in male PXR-humanized mouse liver at 500 mg/kg for 7 to 14 days dosed through vitamin E-deficient base diet by qPCR method; type: ADME, organism-based; details: in vivo, po; how it was run: as §2
[21] = system: Mus musculus; assay: Induction of Cyp3a11 gene expression in male PXR-humanized mouse liver at 500 mg/kg for 7 to 14 days dosed through vitamin E-deficient base diet by qPCR method; type: ADME, organism-based; details: in vivo, po; how it was run: as §3
[22] = system: Mus musculus; assay: Effect on Ugt1a7c gene expression in male PXR-humanized mouse liver at 500 mg/kg for 7 to 14 days dosed through vitamin E-deficient base diet by qPCR method; type: ADME, organism-based; details: in vivo, po; how it was run: as §2
[23] = system: Mus musculus; assay: Drug metabolism in male wild type mouse assessed as urinary alpha-carboxyethylhydroxychroman glucuronide level at 500 mg/kg for 7 to 14 days dosed through vitamin E-deficient base diet by UPLC-ESI-QTOFMS method based metabolomics analysis; type: ADME, organism-based, Urine; details: in vivo, po
[24] = system: Cyp2c55; assay: Induction of Cyp2c55 gene expression in male PXR-humanized mouse liver at 500 mg/kg for 7 to 14 days dosed through vitamin E-deficient base diet by qPCR method; type: ADME, organism-based; details: po, read-out: FC; how it was run: as §2
[25] = system: Mus musculus; assay: Effect on Ugt1a1 gene expression in male PXR null mouse liver at 500 mg/kg for 7 to 14 days dosed through vitamin E-deficient base diet by qPCR method; type: ADME, organism-based; details: in vivo, po; how it was run: as §2
[26] = system: Mus musculus; assay: Effect on Ugt2b34 gene expression in male PXR null mouse liver at 500 mg/kg for 7 to 14 days dosed through vitamin E-deficient base diet by qPCR method; type: ADME, organism-based; details: in vivo, po; how it was run: as §2
[27] = system: Mus musculus; assay: Induction of Cyp3a11 gene expression in male PXR null mouse liver at 500 mg/kg for 7 to 14 days dosed through vitamin E-deficient base diet by qPCR method; type: ADME, organism-based; details: in vivo, po; how it was run: as §2
[28] = system: Mus musculus; assay: Effect on Ugt2b5 gene expression in wild type mouse liver at 500 mg/kg for 7 to 14 days dosed through vitamin E-deficient base diet by qPCR method; type: ADME, organism-based; details: in vivo, po; how it was run: as §2

For `CC(=O)Oc1c(C)c(C)c2c(c1C)CCC(C)(CCCC(C)CCCC(C)CCCC(C)C)O2` (racemic) [alpha-TOCHOPHERYL ACETATE], the Drug metabolism [1] was “metabolite_detected”, the Activity [2] was “Not Active” and the Drug metabolism [3] was “metabolite_detected”. For the same molecule, the Activity [4] was “Not Active”, the Activity [5] was “Not Active” and the Activity [6] was “Not Active”. For the same molecule, the Activity [7] was “Not Active”, the Drug metabolism [8] was “metabolite_detected” and the Activity [9] was “Not Active”. The fold induction [10] was 2.2, the fold induction [11] was 2 and the Activity [12] was “Active”. The Drug metabolism [13] was “metabolite_detected”, the Drug metabolism [14] was “metabolite_detected” and the Activity [15] was “Not Active”. The Activity [16] was “Not Active”, the Activity [17] was “Not Active” and the Activity [18] was “Not Active”. For the same molecule, the Activity [19] was “Not Active”, the Activity [20] was “Not Active” and the Activity [21] was “Not Active”. For the same molecule, the Activity [22] was “Not Active”, the Drug metabolism [23] was “metabolite_detected” and the fold induction [24] was 2.9. For the same molecule, the Activity [25] was “Not Active”, the Activity [26] was “Not Active” and the Activity [27] was “Not Active”. The Activity [28] was “Not Active”.
